This is a sample that favours compounds with a hit; in the whole collection about 1.7% have one here.
EBNA-1 inh: blocks EBNA-1 binding to DNA. inhibition, % at 14.8 µM. EBNA-1 DNA binding, fluorescence polarization. 300,000 compounds, 0.34% hits; in the data active means inhibition above about 28%
UBC13 inh: human UBC13 polyubiquitination inhibition; P61088; UBC13 polyubiquitin chain formation, TR-FRET; inhibition, % at 20 µM; 330,000 compounds, 0.47% hits; in the data active means inhibition above about 45%, passing the limit was not always enough; inconclusive means no clear call, values can overlap the other calls
ZTA DNA inh: blocks Epstein-Barr virus ZTA, an EBNA-1 counter-screen. ZTA-DNA binding, fluorescence polarization. inhibition, % at 11 µM. 320,000 compounds, 0.15% hits. P03206. AID 2234; in the data active means inhibition above about 33%
Apaf1 inhib: inhibitors of human Apaf-1 apoptosome; O14727; reconstituted apoptosome caspase-3 activity, DEVD-Rh110 fluorescence; inhibition, % at 20 µM; 330,000 compounds, 0.71% hits; AID 489030; active means inhibition of at least 40% at 20 µM;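 further: plate controls were DMSO wells for no effect and DEVD-CHO caspase inhibitor wells for full effect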
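Medium: Hepes buffer, pH 7.5 / System: biochemical Apaf-1 apoptosome reconstitution / Measured by: Rh110 fluorescence, excitation 480 nm, emission 540 nm / Times: compound with Apaf-1, dATP, procaspase-3 30 min, then 50 min reaction, room temperature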
PREPL inh: inhibits the human prolyl oligopeptidase-like enzyme | Q4J6C6 | recombinant PREPL, fluorescence polarization activity-based probe | inhibition, % at 5.96 µM | 320,000 compounds, 0.68% hits;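 further: 0% = enzyme with DMSO and 100% = wells lacking enzyme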
Target sequence (Q4J6C6 whole entry, looked up): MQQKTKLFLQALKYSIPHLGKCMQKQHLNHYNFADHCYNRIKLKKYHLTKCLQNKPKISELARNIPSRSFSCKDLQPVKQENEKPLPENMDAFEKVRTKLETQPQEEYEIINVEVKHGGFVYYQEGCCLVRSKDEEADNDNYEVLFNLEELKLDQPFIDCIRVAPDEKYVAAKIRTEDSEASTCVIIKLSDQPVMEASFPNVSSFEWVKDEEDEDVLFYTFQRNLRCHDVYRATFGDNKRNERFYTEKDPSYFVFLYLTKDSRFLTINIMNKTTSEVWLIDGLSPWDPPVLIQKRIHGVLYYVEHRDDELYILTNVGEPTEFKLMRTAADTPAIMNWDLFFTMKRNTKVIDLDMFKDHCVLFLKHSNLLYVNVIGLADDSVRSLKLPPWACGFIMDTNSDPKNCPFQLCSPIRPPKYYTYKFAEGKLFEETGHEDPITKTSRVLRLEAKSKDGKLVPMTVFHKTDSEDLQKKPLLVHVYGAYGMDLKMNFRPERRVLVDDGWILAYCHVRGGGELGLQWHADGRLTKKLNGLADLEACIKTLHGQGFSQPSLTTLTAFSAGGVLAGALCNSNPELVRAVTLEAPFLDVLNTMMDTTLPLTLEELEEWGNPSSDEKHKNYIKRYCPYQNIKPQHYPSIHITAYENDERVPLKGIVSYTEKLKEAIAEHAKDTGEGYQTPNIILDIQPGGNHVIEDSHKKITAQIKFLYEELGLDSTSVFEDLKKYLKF
PREPL confirm: human PREPL inhibition, confirmation | shares compounds with PREPL inh | recombinant PREPL, fluorescence polarization activity probe | inhibition, % at 5.96 µM | 2,000 compounds, 67% hits;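 further: 0% = protein with DMSO and 100% = wells lacking protein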
Casp3 UBC13 ctr: counter-screen for UBC13 inhibitors: human caspase-3 inhibition. shares compounds with UBC13 inh. Recombinant caspase-3, Caspase-Glo 3/7 luminescence, 60 min. inhibition, % at 20 µM. 1,400 compounds, 4% hits. AID 488856;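 active means mean inhibition across replicates above about 26%, limit read from the data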;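 further: plate controls were DMSO with caspase-3 for no effect and DMSO wells lacking enzyme for full effect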
UBC13 conf: confirmation of human UBC13 polyubiquitin inhibitors; shares compounds with UBC13 inh; 1,400 compounds, 68% hits; UBC13 polyubiquitination, TR-FRET, biochemical; inhibition, % at 10 µM; AID 488859; in the data active means inhibition above about 45%; inconclusive means no clear call, values can overlap the other calls
Apaf-1 inh conf2: Apaf-1 inhibition, single-dose confirmed. shares compounds with Apaf1 inhib. reconstituted apoptosome, caspase-3 DEVD-Rh110 fluorescence. inhibition, % at 20 µM. 1,800 compounds, 25% hits. AID 504614;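 active means mean inhibition of at least 40% at 20 µM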;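 further: plate controls were DMSO wells for no effect and DEVD-CHO caspase inhibitor control wells for full effect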
Rh110 quench: interferes with Rh110 fluorescence, flagging false Apaf-1 inhibitors; Rh110 fluorescence interference, quenched caspase reaction; 1,800 tested, under 10 active; activation (fluorescence interference), % at 20 µM; shares compounds with Apaf1 inhib; AID 504615;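 active means signal rise of 40% or more at 20 µM, treated as a fluorescence artifact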
Fluor interf inh: Apaf-1 inhibitor counter-screen fluorescence artifact | shares compounds with Apaf1 inhib | fluorescence interference counterscreen, Apaf-1 assay format | IC50, µM | 460 tested, under 10 active; call rule not given here
An asterisk follows results filed as active; ? = inconclusive; / = no result shown. Unless noted, no stated cut-off is given here; in the data, active means inhibition above about 43%; inactive means the rest.

SMILES	EBNA-1 inh	UBC13 inh	ZTA DNA inh	Apaf1 inhib	PREPL inh	PREPL confirm	Casp3 UBC13 ctr	UBC13 conf	Apaf-1 inh conf2	Rh110 quench	others
CCOc1ccc(-c2nc(S(=O)(=O)c3ccccc3)c(N3CCOCC3)o2)cc1	0.8	12.1	1.2	-4.4	2.9	/	/	/	/	/
Cc1cc2c(N)cccc2nn1	7.4	-42.5	23.9	96.8*	68.2*	11.5	/	/	26.6	-0.2
CC[C@@H](C)[C@@H]1CN([C@@H](CN2CCC[C@H]2CN2C(N)=NC[C@H]2C(C)C)C(C)C)C(=N)N1CCCC1CCCC1	/	52.9*	/	40.5*	54.2*	50.3*	0.5	56.4*	0.4	-9.3
CC(=O)c1cccc(NC(=O)CCC(=O)c2ccc(F)cc2)c1	/	-4.2	/	16.6	/	/	/	/	/	/
O=C(N/N=C1\C/C(=N\NC(=O)c2ccncc2)c2ccccc21)c1ccncc1	-13.5	-97.5	-18.9	93.4*	46.1*	9.9	/	/	60.3*	7.1	Fluor interf inh=>100
NNC(=O)c1cncc(Br)c1	1.0	-7.0	9.2	-10.0	14.6	/	/	/	/	/
O=C(Cn1c(=O)c2cccn2c2ccccc21)NCCc1ccc(Cl)cc1	2.4	-7.7	3.0	10.5	-5.5	/	/	/	/	/
Cc1ccccc1/C=N/Nc1nc2ccccc2[nH]1	-1.9	1.6	9.5	12.7	40.8	/	/	/	/	/
O=c1[nH]c2ccccc2c(O)c1SCCO	-3.5	4.3	1.2	-12.4	-5.4	/	/	/	/	/
COc1cc2nc(Nc3ccc(C)c(Cl)c3)nc(N)c2cc1OC	6.1	110.8*	2.2	45.1*	72.5*	66.2*	25.1*	120.7*	34.9	13.6
CC(C)n1cnc2c(NCc3ccccc3)cc(N[C@H](C)CO)cc21	/	-29.4	/	96.7*	60.5*	22.1	/	/	95.6*	5.3	Fluor interf inh=>100
CCOC(=O)c1[nH]c2ccccc2c1NC(=O)c1ccc(S(=O)(=O)N(C)C)cc1	3.2	-4.0	9.3	4.0	2.4	/	/	/	/	/
Nc1c(C(=O)NCc2ccccc2)c2nc3ccccc3nc2n1CCCN1CCOCC1	5.3	30.3	23.6	49.4*	44.6*	40.9	/	/	32.5	26.4
CCC1(CC)NC(=O)N(CC(=O)OC(C)C(=O)Nc2ccc(NC(C)=O)cc2)C1=O (stereo not given)	1.5	-0.1	-12.9	-0.6	7.1	/	/	/	/	/
CC(C)C[C@@H]1CN=C(N)N1C[C@@H]1CCCN1C[C@H](C)N1C[C@@H](Cc2ccccc2)N(CCc2ccc(Cl)c(Cl)c2)C1=N	/	75.5*	/	63.0*	45.0*	37.8	3.2	71.1*	6.8	3.3
CCC(COC)Oc1cc(NCc2ccccc2)c2ncn(C(C)C)c2c1 (stereo not given)	/	1.4	9.5	97.2*	51.6*	9.4	/	/	67.2*	1.2	Fluor interf inh=>100
CCOC(=O)CCc1c(C)nc2ncnn2c1C	-21.8	-4.3	-0.2	-4.2	5.5	/	/	/	/	/
Nc1ccc2nc(-c3cccc(-c4nc5ccc(N)cc5[nH]4)n3)[nH]c2c1	5.0	99.9*	-22.4	40.2*	55.6*	38.3	0.8	114.0*	15.6	20.6
CCC(C)NC(=O)C(=O)NCc1ccncc1 (stereo not given)	-5.9	-3.7	-11.5	-9.0	1.9	/	/	/	/	/
CCC(CO)Oc1cc(NCc2ccccc2)c2ncn(C(C)C)c2c1 (stereo not given)	/	2.4	/	32.7	39.4	/	/	/	/	/
CC1CC(C)(C)CC2(C1)NC(=O)N(CC(=O)Nc1ccc3[nH]c(=O)[nH]c3c1)C2=O (stereo not given)	/	76.9*	10.3	44.3*	49.4*	37.9	-3.1	4.6	20.2	7.0
COc1ccccc1-c1nc(C#N)c(N2CCCCCC2)o1	-6.5	-0.3	2.4	14.2	1.7	/	/	/	/	/
CN1CCN(CCCN2c3ccccc3Sc3ccc(Cl)cc32)CC1	-7.9	96.9*	-6.8	57.4*	63.1*	55.5*	0.8	99.0*	13.9	6.1
CC(C)C[C@@H]1CN=C(N)N1C[C@@H]1CCCN1C[C@@H](C(C)C)N1C[C@@H](Cc2ccccc2)N(CCc2ccc(Cl)c(Cl)c2)C1=N	/	15.1	/	63.4*	70.4*	64.0*	/	/	9.7	5.5
O=C(CNC(=O)c1cccs1)OCC(=O)c1ccc([N+](=O)[O-])cc1	-12.0	-10.8	2.3	-3.6	-3.2	/	/	/	/	/
SMILES	EBNA-1 inh	UBC13 inh	ZTA DNA inh	Apaf1 inhib	PREPL inh	PREPL confirm	Casp3 UBC13 ctr	UBC13 conf	Apaf-1 inh conf2	Rh110 quench	others
C#CCOCCOCCOCCNc1nc(N2CCN(C(=O)CCCCCCCCCCNC(=O)[C@H]([C@@H](C)CC)n3cc(CCCCCN)nn3)CC2)nc(N2CCN(C(=O)CCCCCCCCCCNC(=O)[C@H](CO)n3cc(CCCCCN)nn3)CC2)n1	-15.3	120.4*	-1.7	71.3*	50.1*	51.2*	-0.5	123.7*	48.1*	9.0	Fluor interf inh=>100
COc1cc(OC)cc(C(=O)Nc2ncc3c(n2)CC(C)CC3=O)c1 (stereo not given)	-0.3	-0.4	-1.6	-2.9	-0.1	/	/	/	/	/
COc1ccc(NC(=O)CSc2nc3c(c(-c4cccs4)c2C#N)CN(C)CC3)cc1OC	-9.8	-16.6	-14.5	66.9*	44.5*	17.1	/	/	8.6	4.0
Cn1c(/C(C#N)=C/c2cccc(O)c2)nc2ccccc21	-1.0	6.1	-4.0	-1.5	-6.4	/	/	/	/	/
COc1ccc(C2CC(=O)Oc3c(C(CCN4CCCC(C)C4)c4ccc(N(C)C)cc4)c(OC)cc(OC)c32)cc1 (stereo not given)	11.6	34.8	-17.0	49.1*	44.3*	60.4*	/	/	18.2	12.4
O=C(NCCN1CCOCC1)C(=O)NCC1OCCN1S(=O)(=O)c1cc(F)ccc1F (stereo not given)	14.4	3.1	7.3	-0.1	-5.6	/	/	/	/	/
CC[C@@H](C)[C@@H]1CN([C@@H](CN2CCC[C@H]2CN2C(N)=NC[C@@H]2Cc2ccccc2)C(C)C)C(=N)N1CCCC1CCCC1	/	72.3*	/	63.1*	55.7*	50.2*	-3.0	76.0*	13.3	10.8
CCN(C(=O)C(C)N1C(=O)/C(=C/c2ccco2)SC1=S)C1CCS(=O)(=O)C1 (stereo not given)	-13.7	-29.5	7.5	25.1	14.5	/	/	/	/	/
CCCCCCCCCCCCCCCC(O)C(N)CO (stereo not given)	5.4	111.1*	24.0	80.2*	7.0	/	2.3	101.0*	20.8	12.9
O=c1oc2ccc([N+](=O)[O-])cc2c(N2CCOCC2)c1[N+](=O)[O-]	3.8	-7.8	-20.5	-2.6	-1.9	/	/	/	/	/

Source: PubChem BioAssay
